Data set [1] relates to Cryptococcus neoformans. Kind of data set: Antifungal activity against Cryptococcus gattii ATCC 24065 assessed as reduction in cell viability at 1.9 uM after 6 to 72 hrs by MTT assay. It counts as functional, Cryptococcus bacillisporus. For orientation: Formazan colour is commonly taken as a measure of viable cells.
For data set [2], the system named is Cryptococcus bacillisporus. Kind of data set: Antifungal activity against Cryptococcus gattii ATCC 32608 assessed as reduction in cell viability after at 1.9 uM 6 to 72 hrs by MTT assay. It counts as functional.
Data set [3] deals with Cryptococcus gattii species complex. Kind of data set: Antifungal activity against Cryptococcus gattii 547/OTTI-97-PI-10 assessed as reduction in cell viability at 1.9 uM after 6 to 72 hrs by MTT assay. It counts as functional, Cryptococcus bacillisporus.
Data set [4] shares this test system. Kind of data set: Ratio of compound MIC for Cryptococcus gattii 547/OTTI-97-PI-10 in presence of fluconazole to compound MIC for Cryptococcus gattii 547/OTTI-97-PI-10 in absence of fluconazole by checkerboard microtiter test. It counts as functional, Cryptococcus bacillisporus. An outline of the steps:
(§1)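 Checkerboard microdilution: eight two-fold dilutions of test compound (0.11 to 15.6 µM) crossed with amphotericin B (0.025 to 3.9 µM, in DMSO) or fluconazole (0.48 to 62.5 µM, in water). Inoculum per CLSI M27-A3 in RPMI-MOPS pH 7.0, 1-5 x10^3 cells/mL. Growth 48 to 72 h. Effective MIC is the combination concentration giving complete inhibition. FICs derived from MICs in combination versus alone.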

The test system is the same in data set [5]. Kind of data set: Ratio of compound MIC for Cryptococcus gattii L28/02 in presence of fluconazole to compound MIC for Cryptococcus gattii L28/02 in absence of fluconazole by checkerboard microtiter test. It counts as functional, Cryptococcus bacillisporus. An outline of the steps:
as §1

For data set [6] the test system is unchanged. Kind of data set: Ratio of compound MIC for Cryptococcus gattii ICB181 in presence of fluconazole to compound MIC for Cryptococcus gattii ICB181 in absence of fluconazole by checkerboard microtiter test. It counts as functional, Cryptococcus bacillisporus. An outline of the steps: as §1
The subject of data set [7] is Cryptococcus neoformans. Kind of data set: Ratio of compound MIC for Cryptococcus neoformans 5396 in presence of fluconazole to compound MIC for Cryptococcus neoformans 5396 in absence of fluconazole by checkerboard microtiter test. It counts as functional. An outline of the steps:
as §1

The subject of data set [8] is Cryptococcus neoformans. Kind of data set: Ratio of compound MIC for Cryptococcus neoformans 27JF in presence of fluconazole to compound MIC for Cryptococcus neoformans 27JF in absence of fluconazole by checkerboard microtiter test. It counts as functional. An outline of the steps:
as §1

For data set [9], the system named is Cryptococcus neoformans. Kind of data set: Ratio of compound MIC for Cryptococcus neoformans LMM820 in presence of fluconazole to compound MIC for Cryptococcus neoformans LMM820 in absence of fluconazole by checkerboard microtiter test. It counts as functional. An outline of the steps: as §1
The test system of data set [10] is Cryptococcus neoformans. Kind of data set: Ratio of compound MIC for Cryptococcus neoformans ATCC 28957 in presence of fluconazole to compound MIC for Cryptococcus neoformans ATCC 28957 in absence of fluconazole by checkerboard microtiter test. It counts as functional. An outline of the steps:
as §1

Data set [11] relates to Cryptococcus gattii species complex. Kind of data set: Ratio of compound MIC for Cryptococcus gattii 547/OTTI-97-PI-10 in presence of amphotericin B to compound MIC for Cryptococcus gattii 547/OTTI-97-PI-10 in absence of amphotericin B by checkerboard microtiter test. It counts as functional, Cryptococcus bacillisporus. An outline of the steps:
as §1

The test system is the same in data set [12]. Kind of data set: Ratio of compound MIC for Cryptococcus gattii L28/02 in presence of amphotericin B to compound MIC for Cryptococcus gattii L28/02 in absence of amphotericin B by checkerboard microtiter test. It counts as functional, Cryptococcus bacillisporus. Summed up: as §1
The test system is the same in data set [13]. Kind of data set: Ratio of compound MIC for Cryptococcus gattii LMM818 in presence of amphotericin B to compound MIC for Cryptococcus gattii LMM818 in absence of amphotericin B by checkerboard microtiter test. It counts as functional, Cryptococcus bacillisporus. Summed up:
as §1

Data set [14] shares this test system. Kind of data set: Ratio of compound MIC for Cryptococcus gattii 1913ER in presence of amphotericin B to compound MIC for Cryptococcus gattii 1913ER in absence of amphotericin B by checkerboard microtiter test. It counts as functional, Cryptococcus bacillisporus. An outline of the steps:
as §1

For data set [15] the test system is unchanged. Kind of data set: Ratio of compound MIC for Cryptococcus gattii 23/10993 in presence of amphotericin B to compound MIC for Cryptococcus gattii 23/10993 in absence of amphotericin B by checkerboard microtiter test. It counts as functional, Cryptococcus bacillisporus. Summed up:
as §1

In data set [16] the test system is Cryptococcus neoformans. Kind of data set: Ratio of compound MIC for Cryptococcus neoformans 28JF in presence of amphotericin B to compound MIC for Cryptococcus neoformans 28JF in absence of amphotericin B by checkerboard microtiter test. It counts as functional. Summed up:
as §1

Data set [17] concerns Cryptococcus neoformans. Kind of data set: Ratio of compound MIC for Cryptococcus neoformans 96806 in presence of amphotericin B to compound MIC for Cryptococcus neoformans 96806 in absence of amphotericin B by checkerboard microtiter test. It counts as functional. Summed up: as §1
The subject of data set [18] is Cryptococcus neoformans. Kind of data set: Ratio of compound MIC for Cryptococcus neoformans WP in presence of amphotericin B to compound MIC for Cryptococcus neoformans WP in absence of amphotericin B by checkerboard microtiter test. It counts as functional. Summed up: as §1
The test system of data set [19] is Cryptococcus neoformans. Kind of data set: Ratio of compound MIC for Cryptococcus neoformans 5396 in presence of amphotericin B to compound MIC for Cryptococcus neoformans 5396 in absence of amphotericin B by checkerboard microtiter test. It counts as functional. An outline of the steps:
as §1

Data set [20] deals with Cryptococcus neoformans. Kind of data set: Ratio of compound MIC for Cryptococcus neoformans 27JF in presence of amphotericin B to compound MIC for Cryptococcus neoformans 27JF in absence of amphotericin B by checkerboard microtiter test. It counts as functional. An outline of the steps: as §1
Data set [21] deals with Cryptococcus neoformans. Kind of data set: Ratio of compound MIC for Cryptococcus neoformans LMM820 in presence of amphotericin B to compound MIC for Cryptococcus neoformans LMM820 in absence of amphotericin B by checkerboard microtiter test. It counts as functional. Summed up: as §1
Data set [22] deals with Cryptococcus neoformans. Kind of data set: Ratio of compound MIC for Cryptococcus neoformans ATCC 24067 in presence of amphotericin B to compound MIC for Cryptococcus neoformans ATCC 24067 in absence of amphotericin B by checkerboard microtiter test. It counts as functional. An outline of the steps:
as §1

Data set [23] is described as follows: Selectivity index, ratio of IC50 for African green monkey Vero cells to MIC for Cryptococcus gattii ATCC 24065. It counts as toxicity, cell-based.
Data set [24] deals with Cryptococcus gattii species complex. Kind of data set: Antifungal activity against Cryptococcus gattii L27/01 assessed as reduction in ergosterol content at MIC after 24 hrs by spectrophotometric analysis. It counts as functional, organism-based. The conditions noted are these: Cryptococcus bacillisporus. Summed up: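 Pellet washed and weighed, then saponified in 25% ethanolic KOH at 85°C for 1 h. Extracted with water and n-heptane, read at 282 and 230 nm. Ergosterol taken from a standard curve and expressed as % of growth control.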

Data set [25] relates to Cryptococcus bacillisporus. Kind of data set: Antifungal activity against Cryptococcus gattii ATCC 32608 assessed as reduction in cell viability at 3.9 uM after 6 to 72 hrs by MTT assay. It counts as functional.
The subject of data set [26] is Cryptococcus gattii species complex. Kind of data set: Antifungal activity against Cryptococcus gattii L28/02 assessed as reduction in cell viability at 3.9 uM after 6 to 72 hrs by MTT assay. It counts as functional, Cryptococcus bacillisporus.
For data set [27] the test system is unchanged. Kind of data set: Antifungal activity against Cryptococcus gattii 135L/03 assessed as reduction in cell viability at 3.9 uM after 6 to 72 hrs by MTT assay. It counts as functional, Cryptococcus bacillisporus.
For data set [28] the test system is unchanged. Kind of data set: Antifungal activity against Cryptococcus gattii L27/01 assessed as reduction in cell viability at 3.9 uM after 6 to 72 hrs by MTT assay. It counts as functional, Cryptococcus bacillisporus.
For data set [29], the system named is Cryptococcus neoformans. Kind of data set: Antifungal activity against Cryptococcus neoformans ATCC 28957 assessed as reduction in cell viability at 3.9 uM after 6 to 72 hrs by MTT assay. It counts as functional.
Data set [30] deals with Cryptococcus neoformans. Kind of data set: Antifungal activity against Cryptococcus neoformans ATCC 62066 assessed as reduction in cell viability at 3.9 uM after 6 to 72 hrs by MTT assay. It counts as functional.
The subject of data set [31] is Cryptococcus neoformans. Kind of data set: Antifungal activity against Cryptococcus neoformans F10 assessed as reduction in cell viability at 3.9 uM after 6 to 72 hrs by MTT assay. It counts as functional.
The test system of data set [32] is Cryptococcus neoformans. Kind of data set: Antifungal activity against Cryptococcus neoformans 28JF assessed as reduction in cell viability at 3.9 uM after 6 to 72 hrs by MTT assay. It counts as functional.

Calls of active or inactive are those of the source. The rule behind the calls is not given here.

Consider `C(=N\Nc1nc(-c2ccccc2)cs1)/C1CCCCC1`, for which the Activity (in the data set with Cryptococcus neoformans [1]; in data set [2]; in [3]) was 90% in each case. The “fractional inhibitory concentration index (FICI)” value is 4.47 in [4]; 2.47 in data set [5]; 2.58 in data set [6]; 2.4 with Cryptococcus neoformans [7]; 6.8 with Cryptococcus neoformans [8]; 4.24 in the data set on Cryptococcus neoformans [9]. In addition, the “fractional inhibitory concentration index (FICI)” value with Cryptococcus neoformans [10] amounted to 4.47; in data set [11] it was 4.74; in [12], 1.34; in [13], 2.58; in data set [14] it was 1.47; in data set [15], 2.67. Moreover, the “fractional inhibitory concentration index (FICI)” value amounted to 1.38 with Cryptococcus neoformans [16]; 2.67 with Cryptococcus neoformans [17]; 2.41 in the data set with Cryptococcus neoformans [18]; 1.15 in the data set on Cryptococcus neoformans [19]; 2.58 with Cryptococcus neoformans [20]; 4.3 in the data set on Cryptococcus neoformans [21]. Further, in the data set on Cryptococcus neoformans [22], the “fractional inhibitory concentration index (FICI)” value was found to be 2.67.
As for `OC(Cn1cncn1)(Cn1cncn1)c1ccc(F)cc1F` [FLUCONAZOLE], the selectivity ratio in data set [23] was 7.87. Besides, the result in [24] was Active.
For `c1ccc(-c2csc(NN=C3CCCC3)n2)cc1`, the “fractional inhibitory concentration index (FICI)” value is 5.96 in data set [4]; 4.22 in data set [5]; 4.58 in [6]; 3.46 in the data set on Cryptococcus neoformans [7]; 3.33 in the data set with Cryptococcus neoformans [8]; 4.46 with Cryptococcus neoformans [9]. Moreover, the “fractional inhibitory concentration index (FICI)” value is recorded as 3.36 with Cryptococcus neoformans [10]; 2.66 in data set [11]; 2.66 in [12]; 2.58 in data set [13]; 1.04 in [14]; 2.18 in data set [15]. Also, the “fractional inhibitory concentration index (FICI)” value in the data set with Cryptococcus neoformans [16] was determined as 2.46; in the data set on Cryptococcus neoformans [17], 2.46; in the data set with Cryptococcus neoformans [18] it was 1.46; in the data set with Cryptococcus neoformans [19], 4.86; in the data set on Cryptococcus neoformans [20], 2.66; in the data set with Cryptococcus neoformans [21], 2.66. For the same compound, in the data set on Cryptococcus neoformans [22], the “fractional inhibitory concentration index (FICI)” value is reported as 1.46. Moreover, the Activity (in data set [25]; in data set [26]; in [27]; in data set [28]; in the data set on Cryptococcus neoformans [29]; with Cryptococcus neoformans [30]) was 80% each time. Also, the Activity in the data set on Cryptococcus neoformans [31] and in the data set with Cryptococcus neoformans [32] was 80% throughout.
On to `COc1ccc(-c2csc(N/N=C/C3CCCCC3)n2)cc1`, for which the “fractional inhibitory concentration index (FICI)” value is 3.46 in data set [4]; 4.38 in data set [5]; 4.46 in [6]; 3.48 with Cryptococcus neoformans [7]; 4.59 with Cryptococcus neoformans [8]; 4.59 with Cryptococcus neoformans [9]. Also, the “fractional inhibitory concentration index (FICI)” value in the data set on Cryptococcus neoformans [10] is on record as 2.51; in [11], 2.58; in [12] it was 2.18; in [13] it was 1.46; in data set [14] it was 1.75; in data set [15], 2.36. The “fractional inhibitory concentration index (FICI)” value in the data set on Cryptococcus neoformans [16] came out at 1.75; in the data set with Cryptococcus neoformans [17], 1.46; with Cryptococcus neoformans [18] it was 1.46; with Cryptococcus neoformans [19], 2.07; with Cryptococcus neoformans [20], 2.78; in the data set on Cryptococcus neoformans [21], 2.78. Moreover, in the data set with Cryptococcus neoformans [22], the “fractional inhibitory concentration index (FICI)” value was 2.36. For the same compound, in [23], the selectivity ratio amounted to 25.6. In addition, the Activity (in [25]; in data set [26]; in data set [27]; in data set [28]; in the data set with Cryptococcus neoformans [29]; in the data set on Cryptococcus neoformans [30]) was 80% each time. The Activity in the data set on Cryptococcus neoformans [31] and in the data set on Cryptococcus neoformans [32] was 80% throughout.
Consider `C[C@@H]1[C@H](O)[C@@H](C)/C=C/C=C/C=C/C=C/C=C/C=C/C=C/[C@H](O[C@@H]2O[C@H](C)[C@@H](O)[C@H](N)[C@@H]2O)C[C@@H]2O[C@](O)(C[C@@H](O)C[C@@H](O)[C@H](O)CC[C@@H](O)C[C@@H](O)CC(=O)O[C@H]1C)C[C@H](O)[C@H]2C(=O)O` [AMPHOTERICIN B], for which the outcome in data set [24] was inactive.

For the origin of these results see ChEMBL document CHEMBL3616437, “Thiazole compounds with activity against Cryptococcus gattii and Cryptococcus neoformans in vitro” (Eur J Med Chem, 2015).
